Experimental findings from ChEMBL document CHEMBL3525900, “Pharmacokinetics, distribution, and metabolism of [14C]sunitinib in rats, monkeys, and humans” (Drug Metab Dispos, 2012) are described below.

The nature of series [1]: Drug recovery in feces of human at 50 mg, po administered as single dose during 0 to 504 hrs by liquid scintillation counting. The class given is ADME, organism-based. Further details: dosed compound name [14C]Sunitinib. Conditions: in vivo.
For series [2], the system named is Brain. Briefly: Drug concentration in male albino rat brain assessed as radioactivity per gram of tissue at 20 mg/kg administered as single dose via gastric gavage measured after 6 hrs by autoradiographic analysis. Format: ADME, organism-based. As to conditions: in vivo, po. Further details: dose 20 mg/kg, dosed compound name [14C]Sunitinib.
A short description of series [3]: Drug concentration in female albino rat pituitary gland assessed as radioactivity per gram of tissue at 20 mg/kg administered as single dose via gastric gavage measured after 6 hrs by autoradiographic analysis. As to conditions: in vivo, po. Further details: dose 20 mg/kg, dosed compound name [14C]Sunitinib. Format: ADME, organism-based. In short, it runs like this: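 Sprague Dawley albino rats, ca 7-8 weeks old, dosed once by gastric gavage with [14C]sunitinib L-malate (15 mg freebase/kg, 100 µCi/kg). One male and one female killed by CO2 at 3, 6, 24, 72 and 168 h. Carcasses frozen in solid CO2/hexane, embedded and cut into 30 µm sagittal sections, then freeze-dried. Radioactivity quantified by whole-body autoradiography against standards by regression, background subtracted.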

In series [4] the test system is Cynomolgus monkey. Briefly: Terminal half life as total radioactivity in male cynomolgus monkey plasma at 6 mg/kg, po administered as single dose by LC/MS/MS analysis. Format: ADME, organism-based, Macaca fascicularis. Further details: dose 6 mg/kg, dosed compound name [14C]Sunitinib, route oral. As to conditions: in vivo.
The test system of series [5] is Small intestine. Put plainly: Drug concentration in male Lister Hooded pigmented rat small intestine assessed as radioactivity per gram of tissue at 20 mg/kg administered as single dose via gastric gavage measured after 72 hrs by autoradiographic analysis. Format: ADME, organism-based. Further details: dose 20 mg/kg, dosed compound name [14C]Sunitinib. As to conditions: in vivo, po.

The test system of series [6] is Spleen. Put plainly: Drug concentration in male Lister Hooded pigmented rat spleen assessed as radioactivity per gram of tissue at 20 mg/kg administered as single dose via gastric gavage measured after 72 hrs by autoradiographic analysis. The class given is ADME, organism-based. Further details: dose 20 mg/kg, dosed compound name [14C]Sunitinib. As to conditions: in vivo, po.

Series [7] deals with Thymus. Put plainly: Drug concentration in male albino rat thymus assessed as radioactivity per gram of tissue at 20 mg/kg administered as single dose via gastric gavage measured after 24 hrs by autoradiographic analysis. Further details: dose 20 mg/kg, dosed compound name [14C]Sunitinib. As to conditions: in vivo, po. Format: ADME, organism-based.
Series [8] relates to Thymus. Briefly: Drug concentration in male albino rat thymus assessed as radioactivity per gram of tissue at 20 mg/kg administered as single dose via gastric gavage measured after 6 hrs by autoradiographic analysis. The class given is ADME, organism-based. More on the design: dose 20 mg/kg, dosed compound name [14C]Sunitinib. Conditions: in vivo, po.
The subject of series [9] is Lung. Put plainly: Drug concentration in male albino rat lung assessed as radioactivity per gram of tissue at 20 mg/kg administered as single dose via gastric gavage measured after 3 hrs by autoradiographic analysis. Format: ADME, organism-based. More on the design: dose 20 mg/kg, dosed compound name [14C]Sunitinib. Conditions: in vivo, po.
Series [10] is described as follows: Drug concentration in female Lister Hooded pigmented rat thyroid gland assessed as radioactivity per gram of tissue at 20 mg/kg administered as single dose via gastric gavage measured after 24 hrs by autoradiographic analysis. Format: ADME, organism-based. As to conditions: in vivo, po. Further details: dose 20 mg/kg, dosed compound name [14C]Sunitinib. The essentials:
(§1)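 Lister Hooded (pigmented) rats, ca 7-8 weeks old, acclimated 7 days, given [14C]sunitinib L-malate by gastric gavage at 20 mg/kg (15 mg freebase/kg, 100 µCi/kg). One male and one female killed by CO2 at 24, 72, 168 and 336 h. Carcasses frozen in solid CO2/hexane and embedded in frozen cellulose. 30 µm sagittal cryosections were freeze-dried. Tissue radioactivity measured by quantitative whole-body autoradiography against calibration standards, with background subtracted.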

Series [11] has as its system Cynomolgus monkey. Put plainly: Tmax as total radioactivity in female cynomolgus monkey plasma at 6 mg/kg, po administered as single dose by LC/MS/MS analysis. The class given is ADME, organism-based, Macaca fascicularis. More on the design: dose 6 mg/kg, dosed compound name [14C]Sunitinib, route oral. Conditions: in vivo.
Series [12] is described as follows: Drug concentration in female Lister Hooded pigmented rat brown fat assessed as radioactivity per gram of tissue at 20 mg/kg administered as single dose via gastric gavage measured after 24 hrs by autoradiographic analysis. The class given is ADME, organism-based, Brown adipose tissue. Further details: dose 20 mg/kg, dosed compound name [14C]Sunitinib. As to conditions: in vivo, po. In short, it runs like this:
as §1

In series [13] the test system is Spleen. Put plainly: Drug concentration in male albino rat spleen assessed as radioactivity per gram of tissue at 20 mg/kg administered as single dose via gastric gavage measured after 3 hrs by autoradiographic analysis. Format: ADME, organism-based. More on the design: dose 20 mg/kg, dosed compound name [14C]Sunitinib. Conditions: in vivo, po.
Series [14] can be described thus: Drug concentration in male Lister Hooded pigmented rat eye assessed as radioactivity per gram of tissue at 20 mg/kg administered as single dose via gastric gavage measured after 72 hrs by autoradiographic analysis. The class given is ADME, organism-based. Further details: dose 20 mg/kg, dosed compound name [14C]Sunitinib. Conditions: in vivo, po.
In series [15] the test system is Liver. Put plainly: Drug concentration in male Lister Hooded pigmented rat liver assessed as radioactivity per gram of tissue at 20 mg/kg administered as single dose via gastric gavage measured after 168 hrs by autoradiographic analysis. Format: ADME, organism-based. Further details: dose 20 mg/kg, dosed compound name [14C]Sunitinib. As to conditions: in vivo, po.

A word on the Tmax: it is the time from dosing to the highest level. As for `CCN(CC)CCNC(=O)c1c(C)[nH]c(/[14CH]=C2\C(=O)Nc3ccc(F)cc32)c1C.O=C(O)C[C@H](O)C(=O)O`, the Radiolabel recovery was determined as 61% in series [1]; 0.34 ugequiv in [2]; 20.88 ugequiv in series [3]; 0.07 ugequiv in series [5]; 0.13 ugequiv in series [6]; 0.58 ugequiv in series [7]. Also, the Radiolabel recovery in series [8] was 6.43 ugequiv; in series [9], 20.7 ugequiv; in [10], 0.64 ugequiv; in [12], 0.73 ugequiv; in [13], 20.52 ugequiv; in series [14], 23.98 ugequiv. For the same compound, the Radiolabel recovery in series [15] is 0.06 ugequiv. For the same compound, the “beta t1/2” value in [4] was determined as 222 h. In series [11], the Tmax stood at 4 h.
